Experimental data as given in ChEMBL document CHEMBL5724801, “EUbOPEN Chemogenomics Library - Multiplex” (2024).
Several values for one entry are separate records, joined by “and”; a condition that tells them apart may be missing. Equal values may be shown once.

Test system: Fibroblast
Assay: Multiplex assay against human fibroblast
Type: toxicity, cell-based
Procedure, shortened: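 Phenotypes for tubulin, mitochondrial mass and membrane permeability are expressed as per cents of healthy-nucleus cells. Cells were stained live at seeding with Hoechst33342, BioTracker Green Microtubule Cytoskeleton Dye, MitoTracker Red and Annexin V Alexa Fluor 680, then imaged after compound addition on a CQ1 microscope at 37°C and 5% CO2. Machine-learning gating in CellPathfinder separated Hoechst high-intensity objects from normal cells, divided normal cells by nuclear state (healthy, pyknosed, fragmented) and divided pyknosed cells into mitotic or apoptotic.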

[1] = 12 h, 1 µM, compound concentration 1 uM
[2] = 12 h, 10 µM, compound concentration 10 uM
[3] = 24 h, 1 µM, compound concentration 1 uM
[4] = 24 h, 10 µM, compound concentration 10 uM
[5] = 48 h, 1 µM, compound concentration 1 uM
[6] = 48 h, 10 µM, compound concentration 10 uM

COC[C@@H](CC(C)C)NC1=N/C(=C\c2ccc3ncsc3c2)C(=O)N1C
Population Apoptotic (%) [1]: 28.21% and 31.58% | Population Fragmented Nuclei (%) [1]: 27.8% and 24.34% | Population Healthy Nuclei (%) [1]: 58.12% and 69.41% | Population Hoechst High Intensity Objects (%) [1]: 0% | Population Membrane Permeable-Phenotype (%) [1]: 3.73% and 4.27% | Population Mitochondria Different-Phenotype (%) [1]: 9.94% and 6.64% | Population Mitotic Cells (%) [1]: 71.79% and 68.42% | Population Normal (%) [1]: 100% | Population Pyknosed Nuclei (%) [1]: 14.08% and 6.25% | Population Tubulin-Different-Phenotype (%) [1]: 13.66% and 33.18% | Total Cell Count [1]: 277 and 304 | Population Fragmented Nuclei (%) [2]: 75.02% and 85.21% | Population Healthy Nuclei (%) [2]: 17.78% and 11.87% | Population Hoechst High Intensity Objects (%) [2]: 13.82% and 16.56% | Population Membrane Permeable-Phenotype (%) [2]: 4.92% and 5.22% | Population Mitochondria Different-Phenotype (%) [2]: 5.46% and 4.48% | Population Mitotic Cells (%) [2]: 87.84% and 51.52% | Population Normal (%) [2]: 86.18% and 83.44% | Population Pyknosed Nuclei (%) [2]: 7.19% and 2.92% | Population Tubulin-Different-Phenotype (%) [2]: 16.94% and 38.81% | Total Cell Count [2]: 1194 and 1353 | Population Apoptotic (%) [3]: 32.26% and 29.41% | Population Fragmented Nuclei (%) [3]: 28.52% and 23.81% | Population Healthy Nuclei (%) [3]: 60.56% and 70.41% | Population Hoechst High Intensity Objects (%) [3]: 0% | Population Membrane Permeable-Phenotype (%) [3]: 1.16% and 4.83% | Population Mitochondria Different-Phenotype (%) [3]: 10.47% and 6.28% | Population Mitotic Cells (%) [3]: 67.74% and 70.59% | Population Normal (%) [3]: 100% | Population Pyknosed Nuclei (%) [3]: 10.92% and 5.78% | Population Tubulin-Different-Phenotype (%) [3]: 18.02% and 35.27% | Total Cell Count [3]: 284 and 294 | Population Apoptotic (%) [4]: 15.79% and 43.33% | Population Fragmented Nuclei (%) [4]: 73.6% and 85.59% | Population Healthy Nuclei (%) [4]: 21.08% and 11.79% | Population Hoechst High Intensity Objects (%) [4]: 7.03% and 15.44% | Population Membrane Permeable-Phenotype (%) [4]: 6.19% and 3.7% | Population Mitotic Cells (%) [4]: 84.21% and 56.67% | Population Normal (%) [4]: 92.97% and 84.56% | Population Pyknosed Nuclei (%) [4]: 5.32% and 2.62% | Population Tubulin-Different-Phenotype (%) [4]: 36.73% and 51.85% | Total Cell Count [4]: 1153 and 1354 | Population Apoptotic (%) [5]: 32.14% and 52.94% | Population Fragmented Nuclei (%) [5]: 34.66% and 16.78% | Population Healthy Nuclei (%) [5]: 57.39% and 77.27% | Population Hoechst High Intensity Objects (%) [5]: 0% | Population Membrane Permeable-Phenotype (%) [5]: 1.98% and 1.36% | Population Mitochondria Different-Phenotype (%) [5]: 7.43% and 5.43% | Population Mitotic Cells (%) [5]: 67.86% and 47.06% | Population Normal (%) [5]: 100% | Population Pyknosed Nuclei (%) [5]: 7.95% and 5.94% | Total Cell Count [5]: 352 and 286 | Population Apoptotic (%) [6]: 14.55% and 28.57% | Population Fragmented Nuclei (%) [6]: 76.66% and 86.7% | Population Healthy Nuclei (%) [6]: 18.12% and 11% | Population Hoechst High Intensity Objects (%) [6]: 20.81% and 19.66% | Population Membrane Permeable-Phenotype (%) [6]: 13.61% and 14.18% | Population Mitochondria Different-Phenotype (%) [6]: 1.57% and 10.45% | Population Mitotic Cells (%) [6]: 85.45% and 71.43% | Population Normal (%) [6]: 79.19% and 80.34% | Population Pyknosed Nuclei (%) [6]: 5.22% and 2.3% | Population Tubulin-Different-Phenotype (%) [6]: 27.75% and 50.75% | Total Cell Count [6]: 1331 and 1516

COc1cc(/C=C(\C#N)C(=O)Nc2nnc(C(F)(F)F)s2)ccc1OCc1ccc(C(F)(F)F)cc1C(F)(F)F
Population Healthy Nuclei (%) [1]: 58.16% and 84.16% | Population Hoechst High Intensity Objects (%) [1]: 0% | Population Membrane Permeable-Phenotype (%) [1]: 2.63% and 2.94% | Population Mitochondria Different-Phenotype (%) [1]: 3.51% and 3.53% | Population Mitotic Cells (%) [1]: 97.5% and 65% | Population Normal (%) [1]: 100% | Population Pyknosed Nuclei (%) [1]: 20.41% and 9.9% | Population Tubulin-Different-Phenotype (%) [1]: 14.04% and 8.24% | Total Cell Count [1]: 196 and 202 | Population Apoptotic (%) [2]: 13.04% and 12.12% | Population Fragmented Nuclei (%) [2]: 7.14% and 5.21% | Population Healthy Nuclei (%) [2]: 67.58% and 79.15% | Population Hoechst High Intensity Objects (%) [2]: 0% | Population Membrane Permeable-Phenotype (%) [2]: 4.07% and 1.2% | Population Mitochondria Different-Phenotype (%) [2]: 8.13% and 4.79% | Population Mitotic Cells (%) [2]: 86.96% and 87.88% | Population Normal (%) [2]: 100% | Population Pyknosed Nuclei (%) [2]: 25.27% and 15.64% | Population Tubulin-Different-Phenotype (%) [2]: 7.32% and 18.56% | Total Cell Count [2]: 182 and 211 | Population Apoptotic (%) [3]: 9.09% and 25% | Population Fragmented Nuclei (%) [3]: 17.05% and 6.05% | Population Healthy Nuclei (%) [3]: 67.74% and 86.51% | Population Hoechst High Intensity Objects (%) [3]: 0% | Population Membrane Permeable-Phenotype (%) [3]: 5.44% and 3.23% | Population Mitochondria Different-Phenotype (%) [3]: 4.76% and 1.61% | Population Mitotic Cells (%) [3]: 90.91% and 75% | Population Normal (%) [3]: 100% | Population Pyknosed Nuclei (%) [3]: 15.21% and 7.44% | Population Tubulin-Different-Phenotype (%) [3]: 14.97% and 9.14% | Total Cell Count [3]: 217 and 215 | Population Apoptotic (%) [4]: 9.09% and 23.53% | Population Fragmented Nuclei (%) [4]: 4.46% and 6.64% | Population Healthy Nuclei (%) [4]: 79.21% and 85.31% | Population Hoechst High Intensity Objects (%) [4]: 0% | Population Membrane Permeable-Phenotype (%) [4]: 3.75% and 3.33% | Population Mitochondria Different-Phenotype (%) [4]: 7.5% and 5% | Population Mitotic Cells (%) [4]: 90.91% and 76.47% | Population Normal (%) [4]: 100% | Population Pyknosed Nuclei (%) [4]: 16.34% and 8.06% | Population Tubulin-Different-Phenotype (%) [4]: 10% and 18.89% | Total Cell Count [4]: 202 and 211 | Population Apoptotic (%) [5]: 33.33% and 37.5% | Population Fragmented Nuclei (%) [5]: 14.56% and 6.01% | Population Healthy Nuclei (%) [5]: 78.54% and 90.56% | Population Hoechst High Intensity Objects (%) [5]: 0% | Population Membrane Permeable-Phenotype (%) [5]: 2.93% and 0.95% | Population Mitochondria Different-Phenotype (%) [5]: 8.29% and 2.37% | Population Mitotic Cells (%) [5]: 66.67% and 62.5% | Population Normal (%) [5]: 100% | Population Pyknosed Nuclei (%) [5]: 6.9% and 3.43% | Population Tubulin-Different-Phenotype (%) [5]: 6.83% and 10.43% | Total Cell Count [5]: 261 and 233 | Population Fragmented Nuclei (%) [6]: 7.11% and 8.56% | Population Healthy Nuclei (%) [6]: 90.05% and 88.74% | Population Hoechst High Intensity Objects (%) [6]: 0% | Population Membrane Permeable-Phenotype (%) [6]: 1.05% and 2.03% | Population Mitochondria Different-Phenotype (%) [6]: 10.53% and 2.54% | Population Mitotic Cells (%) [6]: 100% and 50% | Population Normal (%) [6]: 100% | Population Pyknosed Nuclei (%) [6]: 2.84% and 2.7% | Total Cell Count [6]: 211 and 222

CN(C)C(=O)Cn1cc(-c2ccc(-c3nnc4ccccn34)cc2)cn1
Population Apoptotic (%) [1]: 57% and 55% | Population Fragmented Nuclei (%) [1]: 18% and 20% | Population Healthy Nuclei (%) [1]: 60% and 58% | Population Hoechst High Intensity Objects (%) [1]: 5% | Population Membrane Permeable-Phenotype (%) [1]: 1% and 7% | Population Mitochondria Different-Phenotype (%) [1]: 3% and 7% | Population Mitotic Cells (%) [1]: 42% and 44% | Population Normal (%) [1]: 94% | Population Pyknosed Nuclei (%) [1]: 21% and 20% | Population Tubulin-Different-Phenotype (%) [1]: 22% and 42% | Total Cell Count [1]: 139 and 152 | Population Apoptotic (%) [2]: 52% and 39% | Population Healthy Nuclei (%) [2]: 63% and 38% | Population Hoechst High Intensity Objects (%) [2]: 3% and 8% | Population Membrane Permeable-Phenotype (%) [2]: 0% and 15% | Population Mitochondria Different-Phenotype (%) [2]: 6% and 18% | Population Mitotic Cells (%) [2]: 47% and 60% | Population Normal (%) [2]: 96% and 91% | Population Pyknosed Nuclei (%) [2]: 28% and 29% | Population Tubulin-Different-Phenotype (%) [2]: 31% and 70% | Total Cell Count [2]: 140 and 123 | Population Apoptotic (%) [3]: 56% and 54% | Population Fragmented Nuclei (%) [3]: 23% | Population Healthy Nuclei (%) [3]: 60% | Population Hoechst High Intensity Objects (%) [3]: 0% and 4% | Population Membrane Permeable-Phenotype (%) [3]: 2% and 4% | Population Mitochondria Different-Phenotype (%) [3]: 1% and 3% | Population Mitotic Cells (%) [3]: 43% and 45% | Population Normal (%) [3]: 99% and 95% | Population Pyknosed Nuclei (%) [3]: 16% | Population Tubulin-Different-Phenotype (%) [3]: 25% and 41% | Total Cell Count [3]: 144 and 142 | Population Apoptotic (%) [4]: 65% and 26% | Population Healthy Nuclei (%) [4]: 65% and 40% | Population Hoechst High Intensity Objects (%) [4]: 5% and 9% | Population Membrane Permeable-Phenotype (%) [4]: 2% and 10% | Population Mitochondria Different-Phenotype (%) [4]: 5% and 6% | Population Mitotic Cells (%) [4]: 34% and 73% | Population Normal (%) [4]: 94% and 90% | Population Pyknosed Nuclei (%) [4]: 24% and 22% | Population Tubulin-Different-Phenotype (%) [4]: 25% and 71% | Total Cell Count [4]: 140 and 126 | Population Apoptotic (%) [5]: 58% and 42% | Population Fragmented Nuclei (%) [5]: 22% and 28% | Population Healthy Nuclei (%) [5]: 61% and 52% | Population Hoechst High Intensity Objects (%) [5]: 1% and 5% | Population Membrane Permeable-Phenotype (%) [5]: 4% and 6% | Population Mitochondria Different-Phenotype (%) [5]: 4% and 2% | Population Mitotic Cells (%) [5]: 41% and 57% | Population Normal (%) [5]: 98% and 94% | Population Pyknosed Nuclei (%) [5]: 16% and 18% | Population Tubulin-Different-Phenotype (%) [5]: 29% and 46% | Total Cell Count [5]: 151 and 147 | Population Apoptotic (%) [6]: 52% and 60% | Population Fragmented Nuclei (%) [6]: 16% and 44% | Population Healthy Nuclei (%) [6]: 66% and 47% | Population Hoechst High Intensity Objects (%) [6]: 2% and 3% | Population Membrane Permeable-Phenotype (%) [6]: 0% and 18% | Population Mitochondria Different-Phenotype (%) [6]: 2% and 8% | Population Mitotic Cells (%) [6]: 47% and 40% | Population Normal (%) [6]: 97% and 96% | Population Pyknosed Nuclei (%) [6]: 17% and 7% | Population Tubulin-Different-Phenotype (%) [6]: 38% and 73% | Total Cell Count [6]: 137 and 131
